We go through 16 compounds from ChEMBL document CHEMBL1129454, “HIV protease inhibitory bis-benzamide cyclic ureas: a quantitative structure-activity relationship analysis” (J Med Chem, 1996).

Assay [1] deals with T1, Human immunodeficiency virus type 1 protease (Human immunodeficiency virus 1, UniProt Q72874). As to the kind of experiment: Binding affinity was evaluated on HIV Protease enzyme; not active. In short, it runs like this:
(§1)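 Cleavage products were separated by anion-exchange HPLC and the product quantified by fluorescence. Each compound was assayed at least twice and the mean reported; assay SD <±40%.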

For assay [2], the target named is T1, Human immunodeficiency virus type 1 protease. As to the kind of experiment: Binding affinity was evaluated with recombinant single chain dimeric HIV protease enzyme with a fluorescent substrate; not active. In outline:
as §1

Another assay has as its system T-cell. As to the kind of experiment: The concentration of the antiviral compound required to inhibit HIV RNA synthesis by 90%. viral RNA was quantified by sandwich hybridization assay; not active. Type of assay: functional, cell-based. In short, it runs like this: (§2)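 Susceptible T-cell lines grown in individual microtiter wells were infected with HIV. Cell-associated viral RNA was measured by RNA hybridization 3 days after infection. […] Assay SD was <±37%. Cytotoxicity was scored separately by tetrazolium dye metabolism, because RNA assay results are valid only at non-cytotoxic doses.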

Assay [3] concerns the target T1, Human immunodeficiency virus type 1 protease. As to the kind of experiment: Binding affinity for HIV-1 protease. In outline: as §1
Assay [4] shares this target. As to the kind of experiment: Inhibitory activity against HIV-1 protease. In outline:
as §1

In assay [5] the test system is Human immunodeficiency virus 1. As to the kind of experiment: The concentration required to inhibit HIV-1 RNA synthesis by 90%. Viral RNA quantified by a sandwich hybridization assay. Type of assay: functional. Particulars: Human immunodeficiency virus 1. In outline: as §2

The structures appear in SMILES notation. Activity calls are given as the source filed them. The calls are words filed in the database; no cut-off is given here.

As for `CC1(C)O[C@@H]2[C@@H](O1)[C@@H](Cc1ccccc1)N(Cc1cccc(C#N)c1)C(=O)N(Cc1cccc(C#N)c1)[C@@H]2Cc1ccccc1`, the Ki result in assay [1] and in assay [2] was “Not Active” throughout. In addition, the IC90 (in general, the concentration needed for an effect of 90%) with T-cell is “inactive”.

Turning to `CC1(C)O[C@@H]2[C@@H](O1)[C@@H](Cc1ccccc1)N(Cc1cccc(C(=O)O)c1)C(=O)N(Cc1cccc(C(=O)O)c1)[C@@H]2Cc1ccccc1`, the Ki result in assay [1] and in assay [2] was “Not Active” each time. For the same compound, the IC90 entry in the assay with T-cell was “inactive”.

On to `O=C(Nc1ccc(Cl)cn1)c1cccc(CN2C(=O)N(Cc3cccc(C(=O)Nc4ccc(Cl)cn4)c3)[C@H](Cc3ccccc3)[C@H](O)[C@@H](O)[C@H]2Cc2ccccc2)c1`, for which the Ki (commonly a dissociation constant, usually derived from enzyme kinetics or from competition with a known ligand) stood at 0.01 nM in assay [3] and 0.012 nM in assay [4]. Besides, in assay [5], the 90% effect level (IC90) was put at 14.7 nM.

With `Cc1cccc(NC(=O)c2cccc(CN3C(=O)N(Cc4cccc(C(=O)Nc5cccc(C)n5)c4)[C@H](Cc4ccccc4)[C@H](O)[C@@H](O)[C@H]3Cc3ccccc3)c2)n1`, the Ki in assay [3] and in assay [4] was 0.02 nM each time. This compound came in with a concentration for an effect of 90% (IC90) in assay [5] of 3.2 nM.

Regarding `O=C(Nc1ccccc1)c1cccc(CN2C(=O)N(Cc3cccc(C(=O)Nc4ccccc4)c3)[C@H](Cc3ccccc3)[C@H](O)[C@@H](O)[C@H]2Cc2ccccc2)c1`, the Ki came out at 0.37 nM in assay [3] and 0.43 nM in assay [4]. The IC90 in assay [5] was determined as 510 nM.

For the compound `Cc1ccc(NC(=O)c2cccc(CN3C(=O)N(Cc4cccc(C(=O)Nc5ccc(C)cn5)c4)[C@H](Cc4ccccc4)[C@H](O)[C@@H](O)[C@H]3Cc3ccccc3)c2)nc1`, the Ki in assay [3] stood at 0.01 nM; in assay [4] it was 0.011 nM. In assay [5], the IC90 is 3.1 nM.

As for `O=C(NCC(F)(F)F)c1cccc(CN2C(=O)N(Cc3cccc(C(=O)NCC(F)(F)F)c3)[C@H](Cc3ccccc3)[C@H](O)[C@@H](O)[C@H]2Cc2ccccc2)c1`, the Ki in assay [3] and in assay [4] was 0.21 nM in each case. The IC90 in assay [5] stood at 92.5 nM.

As for `CC(C)(C)NC(=O)c1cccc(CN2C(=O)N(Cc3cccc(C(=O)NC(C)(C)C)c3)[C@H](Cc3ccccc3)[C@H](O)[C@@H](O)[C@H]2Cc2ccccc2)c1`, the Ki in assay [3] was found to be 2.6 nM; in assay [4], 2.4 nM. In addition, the 90% effect level in assay [5] (IC90) was put at 717 nM.

With `COC(=O)c1cccc(CN2C(=O)N(Cc3cccc(C(=O)OC)c3)[C@H](Cc3ccccc3)[C@@H]3OC(C)(C)O[C@H]3[C@H]2Cc2ccccc2)c1`, the Ki result in assay [1] and in assay [2] was “Not Active” each time. Besides, the IC90 entry with T-cell was “inactive”.

On to `O=C(Nc1ccncc1)c1cccc(CN2C(=O)N(Cc3cccc(C(=O)Nc4ccncc4)c3)[C@H](Cc3ccccc3)[C@H](O)[C@@H](O)[C@H]2Cc2ccccc2)c1`, for which the Ki in assay [3] and in assay [4] was 0.41 nM each time. Further, the 90% effect level in assay [5] (IC90) was put at 93.7 nM.

Take `Cc1cccnc1NC(=O)c1cccc(CN2C(=O)N(Cc3cccc(C(=O)Nc4ncccc4C)c3)[C@H](Cc3ccccc3)[C@H](O)[C@@H](O)[C@H]2Cc2ccccc2)c1`: the Ki in assay [3] and in assay [4] was 0.26 nM throughout. In assay [5], this compound had an IC90 of 50.3 nM.

Take `CC(C)NC(=O)c1cccc(CN2C(=O)N(Cc3cccc(C(=O)NC(C)C)c3)[C@H](Cc3ccccc3)[C@H](O)[C@@H](O)[C@H]2Cc2ccccc2)c1`: the figures for the Ki in assay [3] and in assay [4] were 0.58 nM and 0.579 nM, respectively. In assay [5], this compound registered an IC90 of 266 nM.

Take `O=C(Nc1ccc(Br)cn1)c1cccc(CN2C(=O)N(Cc3cccc(C(=O)Nc4ccc(Br)cn4)c3)[C@H](Cc3ccccc3)[C@H](O)[C@@H](O)[C@H]2Cc2ccccc2)c1`: the Ki in assay [3] was 0.04 nM; in assay [4], 0.035 nM. The same compound yielded a concentration for an effect of 90% (IC90) in assay [5] of 28.2 nM.

As for `CCCCNC(=O)c1cccc(CN2C(=O)N(Cc3cccc(C(=O)NCCCC)c3)[C@H](Cc3ccccc3)[C@H](O)[C@@H](O)[C@H]2Cc2ccccc2)c1`, the Ki in assay [3] and in assay [4] was 0.424 nM each time. The compound further registered a concentration for an effect of 90% (IC90) in assay [5] of 255 nM.

With `Cc1ccnc(NC(=O)c2cccc(CN3C(=O)N(Cc4cccc(C(=O)Nc5nccc(C)n5)c4)[C@H](Cc4ccccc4)[C@H](O)[C@@H](O)[C@H]3Cc3ccccc3)c2)n1`, the values for the Ki in assay [3] and in assay [4] were 0.12 nM and 0.115 nM, respectively. This compound also gave an IC90 in assay [5] of 124 nM.

Consider `NC(=O)c1cccc(CN2C(=O)N(Cc3cccc(C(N)=O)c3)[C@H](Cc3ccccc3)[C@H](O)[C@@H](O)[C@H]2Cc2ccccc2)c1`, for which the Ki came out at 0.06 nM in assay [3] and 0.039 nM in assay [4]. The 90% effect concentration (IC90) in assay [5] was determined as 709 nM.
